Source: ChEMBL document CHEMBL1177864, “Synthesis and biological evaluation of some thio containing pyrrolo [2,3-d]pyrimidine derivatives for their anti-inflammatory and anti-microbial activities” (2010)
≈ marks a conversion by molar mass, not a printed value. Calls of active or inactive are those of the source. No cut-off for these calls is given here.

Assays:
[1] = tested on: Rattus norvegicus; experiment: Antiinflammatory activity in Sprague-Dawley rat assessed as inhibition of carrageenan-induced paw edema at 50 to 70 mg/kg, sc administered 1 hr before carrageenan challenge measured after 1 hr relative to control; type: functional; conditions: dose mg/kg 50-70; route subcutaneous
Summary of the method: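 One hour later, baseline right hind paw volume was taken, then 0.05 mL of 1% carrageenan in sterile pyrogen-free 0.9% NaCl was injected into the plantar aponeurosis. Paw volume was read by water plethysmometer at 1, 2, 3 and 4 h. % inhibition = (1 − Rt/Rc) × 100 against carrageenan-only controls (n=5).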

[2] = tested on: Rattus norvegicus; experiment: Antiinflammatory activity in Sprague-Dawley rat assessed as inhibition of carrageenan-induced paw edema at 50 to 70 mg/kg, sc administered 1 hr before carrageenan challenge measured after 2 hrs relative to control; conditions: dose mg/kg 50-70; route subcutaneous
[3] = tested on: Rattus norvegicus; experiment: Antiinflammatory activity in Sprague-Dawley rat assessed as inhibition of carrageenan-induced paw edema at 50 to 70 mg/kg, sc administered 1 hr before carrageenan challenge measured after 3 hrs relative to control; conditions: dose mg/kg 50-70; route subcutaneous
[4] = tested on: Rattus norvegicus; experiment: Antiinflammatory activity in Sprague-Dawley rat assessed as inhibition of carrageenan-induced paw edema at 50 to 70 mg/kg, sc administered 1 hr before carrageenan challenge measured after 4 hrs relative to control; conditions: dose mg/kg 50-70; route subcutaneous
[5] = tested on: Candida albicans; experiment: Antimicrobial activity against Candida albicans ATCC 10231 at 4 ug/disk by disk diffusion method; type: functional; conditions: read-out: DIZ
[6] = tested on: Pseudomonas aeruginosa; experiment: Antimicrobial activity against Pseudomonas aeruginosa ATCC […] at 4 ug/disk by disk diffusion method; type: functional, organism-based
[7] = tested on: Mycolicibacterium phlei; experiment: Antimicrobial activity against Mycobacterium phlei ATCC 10142 at 4 ug/disk by disk diffusion method; type: functional, organism-based
[8] = tested on: Escherichia coli; experiment: Antimicrobial activity against Escherichia coli ATCC 25922 at 4 ug/disk by disk diffusion method; type: functional, organism-based
[9] = tested on: Staphylococcus aureus; experiment: Antimicrobial activity against Staphylococcus aureus ATCC 29213 at 4 ug/disk by disk diffusion method; type: functional, organism-based
[10] = tested on: Bacillus subtilis; experiment: Antimicrobial activity against Bacillus subtilis ATCC 6633 at 4 ug/disk by disk diffusion method; type: functional, organism-based
[11] = tested on: Candida albicans; experiment: Antimicrobial activity against Candida albicans ATCC 10231 after 48 hrs by microdilution assay; type: functional; conditions: ATCC 10231, 48 h
Summary of the method: (§1)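 MIC by microdilution following NCCLS 1997 guidelines. Compounds were serially two-fold diluted in DMSO from 1024 down to […], mixed with sterile nutrient agar, and inoculum was added to each well. MIC was read as the lowest concentration giving complete absence of macroscopic growth. Controls were DMSO, organism alone and medium alone. Bacteria were precultured on MHA at 37 °C overnight; Candida on SDA at 35 °C.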

[12] = tested on: Bacillus subtilis; experiment: Antimicrobial activity against Bacillus subtilis ATCC 6633 after 24 hrs by microdilution assay; type: functional; conditions: ATCC 6633, 24 h
Summary of the method: (§2)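 MIC by micro-dilution per NCCLS 1997. Bacteria were subcultured overnight on Mueller-Hinton agar at 37 °C and passaged at least twice. Compounds were serially two-fold diluted in DMSO (1024 down to 16 stock levels) and mixed with sterile nutrient agar, then inoculum was added to the wells. MIC is the lowest concentration giving complete inhibition of macroscopic growth. Controls were DMSO, organism alone and medium alone.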

[13] = tested on: Staphylococcus aureus; experiment: Antimicrobial activity against Staphylococcus aureus ATCC 29213 after 24 hrs by microdilution assay; type: functional; conditions: ATCC 29213, 24 h; summary of the method: as §1
[14] = tested on: Candida albicans; experiment: Antimicrobial activity against Candida albicans ATCC 10231 at 20 ug/disk by disk diffusion method; type: functional, organism-based
Summary of the method: (§3)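 Disc diffusion sensitivity test as per Bauer et al. Bacteria were subcultured on Mueller-Hinton agar overnight at 37 °C; Candida on SDA at 35 °C for 24-48 h, each passaged at least twice. DMSO served as solvent control; amoxicillin and fluconazole were references. Read-out was the inhibition zone.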

[15] = tested on: Pseudomonas aeruginosa; experiment: Antimicrobial activity against Pseudomonas aeruginosa ATCC […] at 20 ug/disk by disk diffusion method; type: functional, organism-based; summary of the method: as §3
[16] = tested on: Mycolicibacterium phlei; experiment: Antimicrobial activity against Mycobacterium phlei ATCC 10142 at 20 ug/disk by disk diffusion method; type: functional, organism-based; summary of the method: as §3
[17] = tested on: Escherichia coli; experiment: Antimicrobial activity against Escherichia coli ATCC 25922 at 20 ug/disk by disk diffusion method; type: functional, organism-based; summary of the method: as §3
[18] = tested on: Staphylococcus aureus; experiment: Antimicrobial activity against Staphylococcus aureus ATCC 29213 at 20 ug/disk by disk diffusion method; type: functional, organism-based; summary of the method: as §3
[19] = tested on: Bacillus subtilis; experiment: Antimicrobial activity against Bacillus subtilis ATCC 6633 at 20 ug/disk by disk diffusion method; type: functional; conditions: read-out: DIZ; summary of the method: as §3
[20] = tested on: Candida albicans; experiment: Antimicrobial activity against Candida albicans ATCC 10231 at 25 ug/disk by disk diffusion method; type: functional, organism-based; summary of the method: as §3
[21] = tested on: Pseudomonas aeruginosa; experiment: Antimicrobial activity against Pseudomonas aeruginosa ATCC […] at 25 ug/disk by disk diffusion method; type: functional; conditions: read-out: DIZ; summary of the method: as §3
[22] = tested on: Mycolicibacterium phlei; experiment: Antimicrobial activity against Mycobacterium phlei ATCC 10142 at 25 ug/disk by disk diffusion method; type: functional, organism-based; summary of the method: as §3
[23] = tested on: Escherichia coli; experiment: Antimicrobial activity against Escherichia coli ATCC 25922 at 25 ug/disk by disk diffusion method; type: functional; conditions: read-out: DIZ; summary of the method: as §3
[24] = tested on: Staphylococcus aureus; experiment: Antimicrobial activity against Staphylococcus aureus ATCC 29213 at 25 ug/disk by disk diffusion method; type: functional; conditions: read-out: DIZ; summary of the method: as §3
[25] = tested on: Bacillus subtilis; experiment: Antimicrobial activity against Bacillus subtilis ATCC 6633 at 25 ug/disk by disk diffusion method; type: functional; conditions: read-out: DIZ; summary of the method: as §3
[26] = tested on: Escherichia coli; experiment: Antimicrobial activity against Escherichia coli ATCC 25922 after 24 hrs by microdilution assay; type: functional; conditions: ATCC 25922, 24 h
Summary of the method: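 MIC by microdilution following NCCLS 1997 guidelines. Bacteria were subcultured on Mueller-Hinton agar overnight at 37 °C and passaged at least twice. Compounds were serially two-fold diluted in DMSO (1024 down to 16), mixed with nutrient agar, and inoculated. MIC was the lowest concentration with no macroscopic growth. DMSO, organism-only and medium-only controls were included, with amoxicillin as reference.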

[27] = tested on: Pseudomonas aeruginosa; experiment: Antimicrobial activity against Pseudomonas aeruginosa ATCC […] after 24 hrs by microdilution assay; type: functional; summary of the method: as §2

| SMILES | inhibition (INH) [1] | inhibition (INH) [2] | inhibition (INH) [3] | inhibition (INH) [4] | other results |
| --- | --- | --- | --- | --- | --- |
| NNc1nc(N)c2c(-c3ccccc3)cn(-c3ccc(Cl)c(Cl)c3)c2n1 | 14.78% | 30% | 95.58% | 67.43% |  |
| OC(Cn1cncn1)(Cn1cncn1)c1ccc(F)cc1F [FLUCONAZOLE] |  |  |  |  | zone of inhibition at 4 µg/disc [5]: 20 mm; diameter of the inhibition zone (DIZ) [6]: inactive; diameter of the inhibition zone (DIZ) [7]: inactive; diameter of the inhibition zone (DIZ) [8]: inactive; diameter of the inhibition zone (DIZ) [9]: inactive; diameter of the inhibition zone (DIZ) [10]: inactive; MIC [11]: 512 µg/mL (≈ 1670 µM) |
| Cc1c(-n2c(-c3ccccc3)c(-c3ccccc3)c3c(=S)[nH]c(=S)[nH]c32)n(C)n(-c2ccccc2)c1=O | 0% | 3.94% | 14.1% | 28.8% |  |
| O=c1/c(=C/c2ccccc2)sc2nc3c(c(-c4ccccc4)c(-c4ccccc4)n3Cc3ccccc3)c(=S)n12 | 3.498% |  |  |  |  |
| Cc1c(-n2c(-c3ccccc3)c(-c3ccccc3)c3c(N)nc(=S)[nH]c32)n(C)n(-c2ccccc2)c1=O | 0% | 0% | 73.34% | 64.28% |  |
| S=c1[nH]c(=S)c2c(-c3ccccc3)cn(-c3ccc(Cl)c(Cl)c3)c2[nH]1 | 1.73% | 4.48% | 12.53% | 26% |  |
| Cc1c(-n2c(-c3ccccc3)c(-c3ccccc3)c3c(=S)n4c(=O)/c(=C/c5ccccc5)sc4nc32)n(C)n(-c2ccccc2)c1=O | 1.74% |  |  |  |  |
| N#Cc1c(-c2ccccc2)cn(-c2ccc(Cl)c(Cl)c2)c1N | 2.17% | 12.3% | 13.88% | 19.04% |  |
| S=c1[nH]c(=S)c2c(-c3ccccc3)c(-c3ccccc3)n(Cc3ccccc3)c2[nH]1 | 2.608% | 5.38% | 13.23% | 27.61% | MIC [12]: 512 µg/mL (≈ 1200 µM) |
| NNc1nc(N)c2c(-c3ccccc3)c(-c3ccccc3)n(Cc3ccccc3)c2n1 | 10.43% | 61.15% | 73.9% | 79.04% |  |
| Nc1nc(=S)[nH]c2c1c(-c1ccccc1)cn2-c1ccc(Cl)c(Cl)c1 | 6.08% | 95.38% | 95.95% | 76.82% |  |
| Nc1nc(=S)[nH]c2c1c(-c1ccccc1)c(-c1ccccc1)n2Cc1ccccc1 | 1.73% | 3.84% | 13.97% | 24.76% | MIC [12]: 512 µg/mL (≈ 1250 µM); MIC [13]: 256 µg/mL (≈ 627 µM) |
| N=c1c2c(-c3ccccc3)cn(-c3ccc(Cl)c(Cl)c3)c2[nH]c(=S)n1-c1ccccc1 | 42% | 48.07% | 76.83% | 68.57% |  |
| Cc1c(-n2c(N)c(C#N)c(-c3ccccc3)c2-c2ccccc2)n(C)n(-c2ccccc2)c1=O | 9.5% | 36.53% | 62.62% | 64.68% | diameter of the inhibition zone (DIZ) [14]: inactive; diameter of the inhibition zone (DIZ) [15]: inactive; diameter of the inhibition zone (DIZ) [16]: inactive; diameter of the inhibition zone (DIZ) [17]: inactive; diameter of the inhibition zone (DIZ) [18]: inactive; zone of inhibition at 20 µg/disc [19]: 10 mm; MIC [12]: 512 µg/mL (≈ 1150 µM) |
| Cc1c(-n2c(-c3ccccc3)c(-c3ccccc3)c3c(=N)n(-c4ccccc4)c(=S)[nH]c32)n(C)n(-c2ccccc2)c1=O | 1.98% |  |  |  |  |
| CC1(C)S[C@@H]2[C@H](NC(=O)[C@H](N)c3ccc(O)cc3)C(=O)N2[C@H]1C(=O)O [AMOXICILLIN] |  |  |  |  | diameter of the inhibition zone (DIZ) [20]: inactive; zone of inhibition at 25 µg/disc [21]: 12 mm; diameter of the inhibition zone (DIZ) [22]: inactive; zone of inhibition at 25 µg/disc [23]: 13 mm; zone of inhibition at 25 µg/disc [24]: 13 mm; zone of inhibition at 25 µg/disc [25]: 12 mm; MIC [12]: 64 µg/mL (≈ 175 µM); MIC [13]: 16 µg/mL (≈ 43.8 µM); MIC [26]: 256 µg/mL (≈ 701 µM); MIC [27]: 64 µg/mL (≈ 175 µM) |
| CC(C)Cc1ccc(C(C)C(=O)O)cc1 (stereo not drawn) [IBUPROFEN] | 6.08% | 45% | 60.66% | 69.52% |  |
| O=c1/c(=C/c2ccccc2)sc2nc3c(c(-c4ccccc4)cn3-c3ccc(Cl)c(Cl)c3)c(=S)n12 | 0% |  |  |  |  |
| N#Cc1c(-c2ccccc2)c(-c2ccccc2)n(Cc2ccccc2)c1N | 3.04% | 4.23% | 12.59% | 23.8% |  |
